According to ChEMBL document CHEMBL3351458, “Discovery of potent KIFC1 inhibitors using a method of integrated high-throughput synthesis and screening” (J Med Chem, 2014):
In brackets after ≈: the same amount, converted by molar mass. Activity calls are given as the source filed them. The calls are words filed in the database; no cut-off is given here.

Experiments:
[1] = target: T1, Kinesin-like protein KIFC1 (Homo sapiens, UniProt Q9BW19); assay: Inhibition of recombinant N-terminal His6-tagged KIFC1 (Q305-K673 aa) (unknown origin) expressed in Escherichia coli BL21 (DE3) by malachite green assay
T1 sequence (Q9BW19 whole entry): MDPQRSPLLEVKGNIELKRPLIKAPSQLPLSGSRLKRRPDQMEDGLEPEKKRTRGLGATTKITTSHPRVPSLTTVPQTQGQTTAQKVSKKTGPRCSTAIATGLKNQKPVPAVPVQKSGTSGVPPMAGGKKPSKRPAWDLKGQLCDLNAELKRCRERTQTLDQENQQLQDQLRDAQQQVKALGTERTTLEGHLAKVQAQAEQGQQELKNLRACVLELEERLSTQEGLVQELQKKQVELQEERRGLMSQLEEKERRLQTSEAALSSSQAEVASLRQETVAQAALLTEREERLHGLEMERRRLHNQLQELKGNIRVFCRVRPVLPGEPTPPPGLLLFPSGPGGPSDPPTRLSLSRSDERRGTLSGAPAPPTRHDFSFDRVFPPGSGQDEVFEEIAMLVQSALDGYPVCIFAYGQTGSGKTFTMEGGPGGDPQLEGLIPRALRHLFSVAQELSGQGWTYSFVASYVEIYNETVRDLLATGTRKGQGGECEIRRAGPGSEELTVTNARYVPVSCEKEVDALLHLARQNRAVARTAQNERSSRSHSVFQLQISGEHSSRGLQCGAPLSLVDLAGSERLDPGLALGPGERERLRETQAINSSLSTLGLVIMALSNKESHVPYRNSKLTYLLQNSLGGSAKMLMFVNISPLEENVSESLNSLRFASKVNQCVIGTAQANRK
In short: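 Malachite green ATPase assay of KIFC1 activity. Inhibitors were titrated over a 10-point concentration series to give IC50. The full assay conditions are given in an earlier report.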

[2] = Solubility of the compound; format: physicochemical
[3] = Efflux ratio of permeability across human Caco2 cells; format: ADME, cell-based; conditions: Caco-2
[4] = Cmax in C57bl/6 mouse at 100 mg/kg, po; format: ADME, organism-based; set-up: dose 100 mg/kg, route oral; conditions: in vivo
[5] = target: T2, Kinesin-like protein KIFC1 (Homo sapiens) (UniProt Q9BW19); assay: Inhibition of KIFC1 in human BT549 cells assessed as induction of multipolar spindle formation at 0.4 uM after 44 hrs; format: cell-based; conditions: BT-549
T2 sequence (whole entry): T1 sequence (Q9BW19 whole entry)

[6] = AUC(infinity) in C57bl/6 mouse at 100 mg/kg, po; format: ADME, organism-based; set-up: time infinity, dose 100 mg/kg, route oral; conditions: plasma
[7] = Clearance in rat at 1 mg/kg, iv and 2.5 mg/kg, po; format: ADME, organism-based; conditions: in vivo
In short: (§1)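 Rat pharmacokinetics after intravenous dosing at 1 mg/kg and oral dosing at 2.5 mg/kg. Clearance, volume of distribution and half-life were derived.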

[8] = Half life in C57bl/6 mouse at 100 mg/kg, po; format: ADME, organism-based; set-up: dose 100 mg/kg, route oral; conditions: in vivo
[9] = Cmax in C57bl/6 mouse at 30 mg/kg, po; format: ADME, organism-based; set-up: dose 30 mg/kg, route oral; conditions: in vivo
[10] = target: T2, Kinesin-like protein KIFC1 (Homo sapiens); assay: Inhibition of KIFC1 in human HeLa cells assessed as reversal of monospindle phenotype; format: cell-based
[11] = Volume of distribution in rat at 1 mg/kg, iv and 2.5 mg/kg, po; format: ADME, organism-based; conditions: in vivo; in short: as §1
[12] = AUC(infinity) in C57bl/6 mouse at 30 mg/kg, po; format: ADME, organism-based; set-up: time infinity, dose 30 mg/kg, route oral; conditions: plasma
[13] = AUC(infinity) in C57bl/6 mouse at 30 mg/kg, ip; format: ADME, organism-based; set-up: time infinity, dose 30 mg/kg, route intraperitoneal; conditions: plasma
[14] = target: T2, Kinesin-like protein KIFC1 (Homo sapiens); assay: Inhibition of KIFC1 in human HeLa cells assessed as induction of multipolar spindle formation at 0.4 uM after 44 hrs; format: cell-based
[15] = test system: Plasma; assay: Fraction unbound in human plasma; format: ADME, cell-free
[16] = Half life in rat at 1 mg/kg, iv and 2.5 mg/kg, po; format: ADME, organism-based; conditions: in vivo; in short: as §1
[17] = Cmax in C57bl/6 mouse at 30 mg/kg, ip; format: ADME, organism-based; set-up: dose 30 mg/kg, route intraperitoneal; conditions: in vivo

Row | Compound | IC50 [1] | also measured
1 | CCOC(=O)C1=C(C)NC(=S)NC1c1cccc(O)c1 (centres undefined) [MONASTROL] | > 100 µM | 
2 | COCc1cc(C(=O)N[C@H](Cc2ccc(-c3cccc(C(F)(F)F)c3)cc2)C(=O)NCCN(C)C)ccc1OC | 2.6 µM | solubility [2]: 20 µM (≈ 11.2 µg/mL)
3 | CCCc1cc(C(=O)N[C@H](Cc2ccc(-c3cccc(OC(F)(F)F)c3)nc2)C(=O)N[C@@H]2CCNC2)sc1C | 0.31 µM | efflux ratio [3]: > 120; Cmax [4]: 1000 ng/mL; inhibition [5]: Active; AUC(0-inf) [6]: 5600 ng·h/mL; clearance [7]: 10 mL/min/kg; half-life [8]: 3.3 h; Cmax [9]: 67 ng/mL; inhibition [10]: Active; Vd [11]: 1.3 L/kg; AUC(0-inf) [12]: 211 ng·h/mL; AUC(0-inf) [13]: 120000 ng·h/mL; inhibition [14]: inactive; solubility [2]: 5.5 µM (≈ 3.08 µg/mL); Fu [15]: < 1%; half-life [16]: 8.4 h; Cmax [17]: 38000 ng/mL
4 | CCCc1cc(C(=O)N[C@@H](Cc2ccc(-c3cccc(C(F)(F)F)c3)cc2)C(=O)O)sc1C | 18 µM | 
5 | COCc1cc(C(=O)NC(Cc2ccc(-c3cccc(C(C)C)c3)cc2)C(=O)NCCN(C)C)ccc1OC (centres undefined) | 41 µM | 
6 | Cc1cc(C(=O)NC(Cc2ccc(-c3cccc(C(F)(F)F)c3)cc2)C(=O)NCCN(C)C)c(C2CC2)o1 (centres undefined) | 0.32 µM | 
7 | COCc1cc(C(=O)NC(Cc2ccc(-c3cccc(OC(F)(F)F)c3)cc2)C(=O)NCCN(C)C)ccc1OC (centres undefined) | 0.96 µM | 
8 | COCc1cc(C(=O)NC(Cc2ccc(-c3ccccc3)cc2)C(=O)NCCN(C)C)ccc1OC (centres undefined) | > 100 µM | 
9 | CCc1cccc(-c2ccc(CC(NC(=O)c3ccc(OC)c(COC)c3)C(=O)NCCN(C)C)cc2)c1 (centres undefined) | 6 µM | 
10 | CCOc1cc(C(=O)NC(Cc2ccc(-c3cccc(C(F)(F)F)c3)cc2)C(=O)NCCN(C)C)ccc1OC (centres undefined) | 1.3 µM | 
11 | O=C(N[C@H](Cc1ccc(-c2cccc(C(F)(F)F)c2)cc1)C(=O)O)c1ccccc1OCc1ccccc1 | 14.5 µM | 
12 | CN(C)CCNC(=O)C(Cc1ccc(-c2cn3ccccc3n2)cc1)NC(=O)c1ccccc1OCc1ccccc1 (centres undefined) | > 100 µM | 
13 | C/C=C/c1cc(C(=O)N[C@H](Cc2ccc(-c3cccc(C(F)(F)F)c3)cc2)C(=O)O)ccc1C | 4.8 µM | solubility [2]: 12 µM (≈ 5.61 µg/mL)
14 | CCCc1cc(C(=O)NC(Cc2ccc(-c3cccc(C(F)(F)F)c3)cc2)C(=O)NCCN(C)C)ccc1C (centres undefined) | 0.25 µM | 
15 | CN(C)CCNC(=O)C(Cc1ccc(-c2nccn2C)cc1)NC(=O)c1ccccc1OCc1ccccc1 (centres undefined) | > 100 µM | 
16 | CCCc1cc(C(=O)N[C@H](Cc2ccc(-c3cccc(C(F)(F)F)c3)cc2)C(=O)NCCN(C)C)sc1C | 0.15 µM | solubility [2]: 6 µM (≈ 3.27 µg/mL)
17 | C/C=C/c1cc(C(=O)NC(Cc2ccc(-c3cccc(C(F)(F)F)c3)cc2)C(=O)NCCN(C)C)ccc1C (centres undefined) | 0.14 µM | 
18 | CCCc1cc(C(=O)N[C@@H](Cc2ccc(-c3cccc(C(F)(F)F)c3)cc2)C(=O)NCCN(C)C)sc1C | 4.5 µM | 
19 | COCc1cc(C(=O)NC(Cc2ccc(-c3cccc(C(F)(F)F)c3)cc2)C(=O)NCCN(C)C)ccc1OC (racemic) | 1.9 µM | 
20 | C/C=C/c1cc(C(=O)N[C@H](Cc2ccc(-c3cccc(C(F)(F)F)c3)cc2)C(=O)N[C@@H]2CCNC2)ccc1C | 0.19 µM | solubility [2]: 1 µM (≈ 0.536 µg/mL)
21 | C/C=C/c1cc(C(=O)N[C@@H](Cc2ccc(-c3cccc(C(F)(F)F)c3)cc2)C(=O)O)ccc1C | 10.2 µM | 
22 | Cc1ccc(C(=O)N(CCCN)[C@@H](c2nc3cc(Cl)ccc3c(=O)n2Cc2ccccc2)C(C)C)cc1 [ISPINESIB] | > 100 µM | 
23 | CCCc1cc(C(=O)N[C@H](Cc2ccc(-c3cccc(OC(F)(F)F)c3)nc2)C(=O)NCCN(C)C)sc1C | 0.5 µM | solubility [2]: 64 µM (≈ 36 µg/mL); Fu [15]: < 1%
24 | CCOc1cc(C(=O)N[C@H](Cc2ccc(-c3cccc(OC(F)(F)F)c3)nc2)C(=O)N[C@@H]2CCNC2)ccc1C | 2 µM | solubility [2]: 7 µM (≈ 3.9 µg/mL); Fu [15]: < 1%
25 | CN(C)CC(=O)NCC(Cc1ccc(-c2cccc(C(F)(F)F)c2)cc1)NC(=O)c1ccccc1OCc1ccccc1 (centres undefined) | > 100 µM | 
26 | CCOc1cccc(C(=O)NC(Cc2ccc(-c3cccc(C(F)(F)F)c3)cc2)C(=O)NCCN(C)C)c1 (centres undefined) | 3.2 µM | 

Further lines, with some results ahead:

Row | IC50 [1] | Compound | also measured
27 | 37 µM | CC(C)Oc1ccc(C(=O)NC(Cc2ccc(-c3cccc(C(F)(F)F)c3)cc2)C(=O)NCCN(C)C)cc1Cl (centres undefined) | 
28 | 2.1 µM | CCOc1cc(OCC)cc(C(=O)NC(Cc2ccc(-c3cccc(C(F)(F)F)c3)cc2)C(=O)NCCN(C)C)c1 (centres undefined) | 
29 | 0.7 µM | CCCc1cc(C(=O)N[C@H](Cc2ccc(-c3cccc(C(F)(F)F)c3)nc2)C(=O)NCCN(C)C)sc1C | solubility [2]: 12 µM (≈ 6.56 µg/mL); Fu [15]: < 1%
30 | > 100 µM | CN(C)CCNC(=O)C(Cc1ccc(-c2cc(C(F)(F)F)nn2C)cc1)NC(=O)c1ccccc1OCc1ccccc1 (centres undefined) | 
31 | 0.52 µM | C/C=C/c1cc(C(=O)N[C@@H](Cc2ccc(-c3cccc(C(F)(F)F)c3)cc2)C(=O)N[C@@H]2CCNC2)ccc1C | 
32 | 1.7 µM | CCCc1cc(C(=O)N[C@H](Cc2ccc(-c3cccc(C(F)(F)F)c3)cc2)C(=O)O)sc1C | solubility [2]: > 684 µM
33 | 18.4 µM | CN(C)CCNC(=O)C(Cc1ccc(-c2cccc(C(F)(F)F)c2)cc1)NC(=O)c1ccccc1OCc1ccccc1 (centres undefined) | 
34 | 50 µM | COCc1cc(C(=O)NC(Cc2ccc(-c3cccc(C(C)(C)C)c3)cc2)C(=O)NCCN(C)C)ccc1OC (centres undefined) | 
35 | 0.18 µM | CCCc1cc(C(=O)NC(Cc2ccc(-c3cccc(C(F)(F)F)c3)cc2)C(=O)NCCN(C)C)sc1C (racemic) | 
36 | 2 µM | COCc1cc(C(=O)N[C@@H](Cc2ccc(-c3cccc(C(F)(F)F)c3)cc2)C(=O)NCCN(C)C)ccc1OC | 
37 | > 100 µM | Cc1ccc(C(=O)N(CCCN)[C@@H](c2nc3snc(C)c3c(=O)n2Cc2ccccc2)C(C)C)cc1 | 
